Eight compounds from ChEMBL document CHEMBL1139773, “New fluoro-diphenylchalcogen derivatives to explore the serotonin transporter by PET” (Bioorg Med Chem Lett, 2007) can be followed below.

Type in all cases: tissue-based
The target in assay [1] is Sodium-dependent dopamine transporter (Rattus norvegicus, UniProt P23977). The experiment in a line: Displacement of [3H]WIN-35428 from DAT in rat brain. An outline of the steps: (§1)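 Competition binding in rat cortical and striatal brain homogenates, with tissue assignment per transporter not specified. Radioligands were [3H]WIN 35,428 for DAT, [3H]nisoxetine for NET and [3H]paroxetine for SERT. Ki values are means of two independent experiments, each run in triplicate; some entries come from a single experiment (n = 1, in triplicate).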
Chain of Sodium-dependent dopamine transporter (P23977 whole entry): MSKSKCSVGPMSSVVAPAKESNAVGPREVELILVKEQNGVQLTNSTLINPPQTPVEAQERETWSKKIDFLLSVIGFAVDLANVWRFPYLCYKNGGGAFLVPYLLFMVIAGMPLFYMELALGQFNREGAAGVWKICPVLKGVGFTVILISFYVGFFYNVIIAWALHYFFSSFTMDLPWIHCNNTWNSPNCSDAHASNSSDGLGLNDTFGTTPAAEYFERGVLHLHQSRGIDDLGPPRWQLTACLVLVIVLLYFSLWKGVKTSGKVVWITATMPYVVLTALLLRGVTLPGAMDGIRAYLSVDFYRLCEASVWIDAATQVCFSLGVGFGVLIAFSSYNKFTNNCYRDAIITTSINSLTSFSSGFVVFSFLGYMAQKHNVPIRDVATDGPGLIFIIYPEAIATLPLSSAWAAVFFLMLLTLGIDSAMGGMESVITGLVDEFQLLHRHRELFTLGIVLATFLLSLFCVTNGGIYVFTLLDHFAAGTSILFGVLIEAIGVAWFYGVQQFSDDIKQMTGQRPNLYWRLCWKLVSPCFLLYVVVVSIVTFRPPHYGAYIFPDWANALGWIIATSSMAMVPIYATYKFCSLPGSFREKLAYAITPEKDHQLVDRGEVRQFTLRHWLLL
(Loss of bound radioactivity is the signal in a displacement assay; it reports binding, not function.)

The target in assay [2] is T1, Sodium-dependent serotonin transporter (Rattus norvegicus, UniProt P31652). In words: Displacement of [3H]paroxetine from SERT in rat brain. The method, boiled down: as §1
T1 sequence (P31652 whole entry): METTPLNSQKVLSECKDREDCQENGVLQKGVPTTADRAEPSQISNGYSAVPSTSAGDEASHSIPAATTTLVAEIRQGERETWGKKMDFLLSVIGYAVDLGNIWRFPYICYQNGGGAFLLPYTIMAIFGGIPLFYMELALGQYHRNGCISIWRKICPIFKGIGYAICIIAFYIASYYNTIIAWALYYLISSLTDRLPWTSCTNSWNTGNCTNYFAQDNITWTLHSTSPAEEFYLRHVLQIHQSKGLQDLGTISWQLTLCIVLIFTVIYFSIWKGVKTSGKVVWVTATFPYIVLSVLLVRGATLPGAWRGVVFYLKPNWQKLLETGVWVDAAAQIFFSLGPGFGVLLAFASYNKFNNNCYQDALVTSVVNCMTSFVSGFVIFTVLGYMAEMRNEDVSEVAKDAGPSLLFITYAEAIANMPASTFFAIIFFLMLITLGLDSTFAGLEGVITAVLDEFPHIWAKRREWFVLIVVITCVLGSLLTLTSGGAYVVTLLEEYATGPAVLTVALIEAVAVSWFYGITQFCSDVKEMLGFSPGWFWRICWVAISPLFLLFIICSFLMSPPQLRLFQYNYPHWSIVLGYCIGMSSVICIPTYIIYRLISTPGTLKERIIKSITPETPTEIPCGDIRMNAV
In assay [3] the target is T1, Sodium-dependent serotonin transporter. In words: Displacement of [3H]citalopram from SERT in rat brain.
For assay [4], the target named is Norepinephrine transporter (Rattus norvegicus, UniProt Q9WTR4). In words: Displacement of [3H]nisoxetine from NET in rat brain. The method, boiled down: as §1
Chain of Norepinephrine transporter (Q9WTR4 whole entry): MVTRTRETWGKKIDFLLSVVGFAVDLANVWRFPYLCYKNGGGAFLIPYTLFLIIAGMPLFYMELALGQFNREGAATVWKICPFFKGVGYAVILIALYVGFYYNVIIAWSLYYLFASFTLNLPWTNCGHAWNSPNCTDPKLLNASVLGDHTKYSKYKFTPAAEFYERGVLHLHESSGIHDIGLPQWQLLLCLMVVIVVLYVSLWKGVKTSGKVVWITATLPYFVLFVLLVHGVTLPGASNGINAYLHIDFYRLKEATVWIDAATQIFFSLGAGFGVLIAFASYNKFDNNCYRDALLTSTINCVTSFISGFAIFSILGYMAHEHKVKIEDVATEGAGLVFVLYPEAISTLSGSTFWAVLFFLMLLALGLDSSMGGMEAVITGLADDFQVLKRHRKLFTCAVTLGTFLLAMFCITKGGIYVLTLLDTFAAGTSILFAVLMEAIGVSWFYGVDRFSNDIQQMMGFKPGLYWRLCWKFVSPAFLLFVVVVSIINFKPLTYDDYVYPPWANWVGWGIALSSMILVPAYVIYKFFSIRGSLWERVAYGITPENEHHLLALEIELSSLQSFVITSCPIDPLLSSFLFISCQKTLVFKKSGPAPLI

As usually defined, the Ki is the dissociation constant of the complex between target and ligand, obtained from inhibition or displacement. Lower therefore signals a stronger hold on the target. Consider `Cc1ccc(Sc2ccccc2CN(C)C)c(N)c1`, for which the Ki in assay [1] turned out to be 4160 nM; in assay [2], 0.62 nM.

With `CN(C)Cc1cc(Cl)ccc1Oc1ccc(F)cc1N`, the Ki in assay [3] was determined as 2.06 nM; in assay [1], 2530 nM; in assay [4], 2740 nM.

Regarding `Cc1ccc(Sc2ccc(F)cc2CN(C)C)c(N)c1`, the Ki in assay [1] stood at 3650 nM; in assay [4], 1040 nM; in assay [2] it was 0.27 nM.

As to `CN(C)Cc1cc(F)ccc1Sc1ccc(Cl)cc1N`, the Ki in assay [1] turned out to be 1840 nM; in assay [4] it was 919 nM; in assay [2], 0.35 nM.

As to `CN(C)Cc1cc(F)ccc1Oc1ccc(C#N)cc1N`, the Ki was 68300 nM in assay [1], 5550 nM in assay [4] and 2.91 nM in assay [2].

As to `CN(C)Cc1cc(F)ccc1Sc1ccc(C#N)cc1N`, the Ki came to 0.28 nM in assay [3], 14100 nM in assay [1] and 17900 nM in assay [4].

Turning to `Cc1ccc(Oc2ccc(F)cc2CN(C)C)c(N)c1`, the Ki in assay [1] stood at 2790 nM; in assay [4] it was 518 nM; in assay [2], 7.01 nM.

For the compound `CN(C)Cc1ccccc1Oc1ccc(F)cc1N`, the Ki in assay [1] stood at 4360 nM; in assay [4], 1080 nM; in assay [2] it was 13.4 nM.
